Bioassay records as filed in PubChem.
G6PDH CS: inhibits Leuconostoc G6PDH, flagging false hits in G6PDH-based assays | Purified L. mesenteroides G6PDH, diaphorase/resazurin coupled fluorescence, 45 min | inhibition, % at 5 µM | AID 1020 | hit rate 0.12% among 200,000; in the data active = inhibition above about 50%
Diaphorase inh: counter-screen for diaphorase-based assays: diaphorase inhibitors and chemical oxidizers | hit rate 0.69% among 190,000 | inhibition, % at 20 µM | diaphorase resazurin-to-resorufin fluorescence, NADH, 16 min; bacterial (C. kluyveri) enzyme, not human | AID 1217;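 active = primary screen inhibition at 20 µM above a set limit, cut at about 50% in these data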;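 also: plate controls were DMSO with full reaction for no effect and wells lacking NADH for full effect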
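System: Bacterial diaphorase enzyme (C. kluyveri) | Incubation: 16-min room-temperature incubation before reading | Benchmarks: No-NADH positive control and DMSO neutral control | Measured by: Resorufin fluorescence 544/590 nm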
HKDC1 inhibitor: blocks human hexokinase HKDC1 activity; Q2TB90; hit rate 0.16% among 340,000; AID 493160; recombinant HKDC1, G6PDH/diaphorase resazurin coupled fluorescence; inhibition, % at 20 µM;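 active = inhibition above about 35% when tested at 20 µM, limit read from the data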;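 also: plate controls were DMSO wells with enzyme for no effect and DMSO wells lacking enzyme for full effect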
Target sequence (Q2TB90 whole entry, looked up): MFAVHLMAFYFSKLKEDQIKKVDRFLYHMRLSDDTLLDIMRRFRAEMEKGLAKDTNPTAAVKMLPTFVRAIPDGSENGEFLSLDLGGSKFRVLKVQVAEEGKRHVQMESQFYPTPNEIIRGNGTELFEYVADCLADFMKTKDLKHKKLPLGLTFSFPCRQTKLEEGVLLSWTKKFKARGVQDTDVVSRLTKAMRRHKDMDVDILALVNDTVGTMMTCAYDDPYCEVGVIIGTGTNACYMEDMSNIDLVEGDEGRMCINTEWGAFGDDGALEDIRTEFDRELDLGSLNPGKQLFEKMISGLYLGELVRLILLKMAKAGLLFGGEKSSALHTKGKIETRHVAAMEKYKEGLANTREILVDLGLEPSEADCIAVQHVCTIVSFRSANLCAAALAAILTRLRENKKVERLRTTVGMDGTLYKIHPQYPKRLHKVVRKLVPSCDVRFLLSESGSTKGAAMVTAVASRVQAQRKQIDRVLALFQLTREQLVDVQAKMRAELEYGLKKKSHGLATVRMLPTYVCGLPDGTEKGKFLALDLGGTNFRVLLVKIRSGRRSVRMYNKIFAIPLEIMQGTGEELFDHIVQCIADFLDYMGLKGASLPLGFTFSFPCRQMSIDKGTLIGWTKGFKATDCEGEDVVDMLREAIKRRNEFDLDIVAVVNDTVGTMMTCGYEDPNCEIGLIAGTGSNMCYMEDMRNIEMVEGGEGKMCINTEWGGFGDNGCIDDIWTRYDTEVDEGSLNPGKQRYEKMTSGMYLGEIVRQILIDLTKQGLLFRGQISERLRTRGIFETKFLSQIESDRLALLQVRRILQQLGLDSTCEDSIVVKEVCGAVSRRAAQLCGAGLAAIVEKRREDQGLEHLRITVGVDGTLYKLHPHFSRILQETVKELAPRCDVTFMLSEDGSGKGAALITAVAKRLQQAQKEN
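Material: recombinant HKDC1 hexokinase; Amount: HKDC1 at 5 µg/mL; Medium: Tris pH 8.0 buffer with MgCl2, Tween-20, BSA, BME; Schedule: 90 min reaction incubation at room temperature, dark; Technique: coupled resazurin fluorescence, excitation 525 nm, emission 613 nm.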
PfGluPho inh: PfG6PD (Plasmodium falciparum) enzyme inhibition; PfGluPho enzyme, NADPH resazurin-diaphorase fluorescence; inhibition, % at 20 µM; hit rate 0.78% among 350,000; AID 504690;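 active = inhibition reaching at least a set limit at 20 µM in the primary screen, cut at about 59% in these data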;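 also: 0% = DMSO wells with substrate and 100% = DMSO wells lacking glucose-6-phosphate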
The depositor's hits bear a star; · = no result shown. In the library only some 1.2% were active in any assay of this set; here they are far more common.

SMILES	G6PDH CS	Diaphorase inh	HKDC1 inhibitor	PfGluPho inh
O=C1NCCCC2c3cc(O)c4ccccc4c3OC12N1CCCCC1 (centres undefined)	56*	46	·	·
CCOc1ccccc1N1CCN(C(=O)c2ccc(OCC(=O)N3CCOCC3)c(OC)c2)CC1	·	·	-6	-8
CN(Cc1c(O)ccc2c1oc(=O)c1ccccc12)C1CCCCC1	8	94*	22	34
CC(C)Cc1ccc(C(C)C(N)=NCCc2ccccc2)cc1 (centres undefined)	·	·	-5	10
Cc1ccc2[nH]c(=O)c(C(c3nnnn3C3CCCC3)N3CCCc4ccccc43)cc2c1 (centres undefined)	0	62*	22	20
O=C(Nc1ccccn1)C1CCN(C(=O)c2ccc(Cl)cc2)CC1	·	·	·	-12
CCOc1ccc(NC(=O)C(c2ccccn2)N(C(=O)CCl)c2ccc(OC)cc2)cc1 (centres undefined)	20	56*	12	53
O=C(O)/C=C/C(=O)Nc1ccc2c(c1)NC(=O)CO2	7	61*	-4	13
O=c1cc(-c2ccc(O)cc2)oc2cc(O)c([C@@H]3O[C@H](CO)[C@@H](O)[C@H](O)[C@H]3O)c(O)c12	·	·	4	11
CC(C)S(=O)(=O)C1=NSC2=NC(=O)/C(=C\c3ccc(-c4ccccc4)o3)C(=N)N21	-5	24	4	-31
CCOC(=O)c1ccccc1NC(=O)Cc1ccc(S(=O)(=O)N2CCCC2)s1	·	·	-1	0
COc1ccc2oc(C(=O)OCC(=O)Nc3ccc(C(=O)N(C)C)cc3)c(C)c2c1	·	·	-1	6
N#CC1=C(N)SC(N)=C(C#N)C1CCC1CCCCC1	-3	54*	·	·
COc1ccc(C(=O)COC(=O)c2cc(C)no2)c(OC)c1	·	·	-1	0
O=C(Nc1ccc([N+](=O)[O-])cc1Cl)c1cccc([N+](=O)[O-])c1	·	·	·	5
Cc1cc(-c2csc3nc[nH]c(=S)c23)cc(C)c1C	-3	56*	6	12
COc1ccc(CCNC(=O)c2cnn3c(C(F)F)cc(C)nc23)cc1OC	5	78*	31	29
CCOc1ccc(NC(=O)C(c2ccccn2)N(C(=O)CCl)c2ccc(OCC)cc2)cc1 (centres undefined)	8	54*	-5	38
COc1cc(N=C2C(=O)N3c4c(cccc42)C(C)=CC3(C)C)cc(OC)c1	18	24	15	29
CCN(CC)C(=O)CSc1nc2c(sc(=S)n2-c2ccccc2)c(=O)[nH]1	2	69*	12	-10
CCOc1ccc(-c2n[nH]c(C)c2-c2ccccc2OC)c(O)c1	14	12	-1	17
Cc1cc(C(=O)CSc2n[nH]c(-c3ccccc3F)n2)c(C)n1Cc1cccs1	0	50*	17	5
COc1ccc2c(=O)c3c(=O)n(Cc4ccco4)c(-c4ccco4)nc3oc2c1	3	52*	19	24
O=C1/C(=C/c2ccc(N3CCOCC3)o2)SC(=Nc2ccccc2)N1CCc1c[nH]c2ccccc12	-1	16	10	77*
CCOC(=O)SC1=N/C(=C\c2ccc(N(C)C)cc2)C(=O)S1	-24	50*	2	18
SMILES	G6PDH CS	Diaphorase inh	HKDC1 inhibitor	PfGluPho inh
C/C(CC(=O)N1CCN(C=O)CC1)=N\NC(=O)c1cc2ccccc2cc1O	3	88*	23	58
C#CCOCCOCCOCCNc1nc(N2CCN(C(=O)CCCCCCCCCCNC(=O)[C@@H](CCC(=O)O)n3cc(CCCCCN)nn3)CC2)nc(N2CCN(C(=O)CCCCCCCCCCNC(=O)[C@H]([C@@H](C)CC)n3cc(CCCCCN)nn3)CC2)n1	·	·	-2	8
C=CCOC(=O)C1=C[C@H](c2ccc(Br)cc2)[C@@H](CCCO)[C@H](OCC)O1	9	55*	1	9
CN(C)c1cc(N/N=C/c2ccc(Cl)cc2)nc(N(C)C)n1	43	54*	11	42
CC(N=Cc1cccc(O)c1O)c1ccccc1 (centres undefined)	52*	51*	11	51
Cc1onc(-c2ccccc2Cl)c1C(=O)NCc1nnnn1-c1ccc(F)cc1	·	·	0	1
O=S(=O)(Nc1ccc(NS(=O)(=O)c2ccccc2)c2ccccc12)c1ccccc1	·	·	·	-17
O=[N+]([O-])c1ccc(N/N=C/c2ccc[nH]2)cc1	8	27	-4	81*
N#CC(C#N)=C1C=CC=CN1/C(=C\c1ccco1)C(=O)c1ccc(Br)cc1	7	12	20	59*
Clc1ccc2ncc(-c3nnnn3-c3ccccc3)c(-c3ccccc3)c2c1	12	21	4	26
COc1ccc(NS(=O)(=O)c2ccc(C)c(NC(=O)CN3C(=O)NC4(CCCC4)C3=O)c2)cc1	·	·	-12	8
Nc1nonc1-c1nc2ccccc2n1CC(=O)N/N=C/c1ccc(-c2cccc(C(=O)O)c2)o1	-6	52*	6	-13
CCOc1ccc(NC(=O)CN(C)C(=O)c2ccc(-c3ccc(C(C)=O)cc3)o2)cc1OCC	·	·	-4	0
Cc1cccn2cc(-c3c[nH]c4ccccc34)nc12	1	18	-4	49
CN(C)C(CNC(=O)c1ccc2nccnc2c1)c1ccco1 (centres undefined)	·	·	-4	15
CCOc1cc(N2CCOCC2)c(OCC)cc1NC(=O)Cc1cccc2ccccc12	2	10	4	89*
COc1cc(C2c3c([nH]c(=O)[nH]c3=O)Nc3ccc4ccccc4c32)ccc1O (centres undefined)	-2	16	-1	-8
COc1cccc(C(=O)NC2CC3CCCC(C2)N3CC(=O)Nc2ccccc2)c1 (centres undefined)	11	58*	27	39
O=C1CC(=O)N(Cc2ccco2)C(=S)N1	4	68*	17	-4
Cc1c(Cl)sn(-c2ccc(Cl)cc2)c1=O	9	-11	1	106*
Cc1ccc(/C=C/C(=O)c2ccc(C)cc2)cc1	0	14	5	23
C=CCNC1=C(Cl)C(=O)c2ccccc2C1=O	42	4	7	-142
O=[N+]([O-])c1ccccc1S(=O)(=O)N/C(=N/S(=O)(=O)c1ccccc1)c1ccccc1	·	·	-4	-18
N#Cc1cn(CCOc2ccccc2F)c2ccccc12	-2	14	1	50
CN(C)c1ccc(N=Cc2cccn2C)cc1	·	·	8	77*
SMILES	G6PDH CS	Diaphorase inh	HKDC1 inhibitor	PfGluPho inh
Cc1ccc(C2(C)NC(=O)N(CC(=O)NNC(=O)c3cc(C)oc3C)C2=O)cc1 (centres undefined)	·	·	-6	-24
COc1cccc(C(=O)NC2CCN(CC(=O)Nc3ccccc3Cl)CC2)c1	·	·	4	6
Cc1cccc2cc(C(c3nnnn3CC3CCCO3)N3CCCc4ccccc43)c(=O)[nH]c12 (centres undefined)	5	60*	1	-2
Cc1ccc(C(NC(=O)C(C)C)c2cc([N+](=O)[O-])c3cccnc3c2O)cc1 (centres undefined)	53*	39	6	19
CCCN(CCC)C(=O)c1cc([N+](=O)[O-])cc2c1-c1ccc([N+](=O)[O-])cc1C2=C(C#N)C#N	·	·	41*	54
O=C1C=C(Nc2ccccc2O)c2ccccc2C1=O	56*	16	24	-5
CCOC(=O)CCCCCC(=O)Nc1ccc2c(c1)C(=O)N([C@H](C)CO)C[C@H](C)[C@@H](CN(C)S(C)(=O)=O)OCCCC[C@@H](C)O2	·	·	·	13
CCSC1=N/C(=C\c2ccc(C(=O)O)cc2)C(=O)S1	1	18	3	15
COc1ccc(/C=C2/CCC(CN3CCOCC3)C2=O)cc1 (centres undefined)	·	·	15	76*
COc1cc(OC)c(OC)cc1CN1CCN(Cc2ccc(SC)cc2)CC1	0	0	-8	2
Cc1ccc(S(=O)(=O)N2CCOCC2)cc1NC(=O)CSc1nnc(COc2ccccc2F)n1N	·	·	-1	-4
Cc1ccc(NC(=O)CN2CCN(C(=O)C3CC3)CC2)c(F)c1	·	·	·	-8
